Rows were chosen to be rich in hits. Some 4.6% of all compounds tested hit in one or more screens of this group.
OX1R antag-1 = antagonists of human orexin 1 receptor (OX1R); O43613; OX1R-expressing cells, FRET antagonist read-out; inhibition, % at 6.6 µM; actives 1.8% (n = 330,000); AID 485270; in the data active = inhibition mostly above about 38%, no sharp cut-off; inactive = mostly below about 40%;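 note: 0% = agonist challenge alone and 100% = reference antagonist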
CHO parental Ca = counter-screen for OX1R antagonists: effect in parental CHO cells; parental CHO-K1, ATP-induced calcium, Fluo-8 fluorescence; inhibition, % at 5.6 µM; actives 0.63% (n = 330,000); AID 463079;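 active = inhibition above that plate's mean sample inhibition plus 3 SD, cut at about 26% in these data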;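 note: 0% = ATP-challenged DMSO wells and 100% = DMSO wells without ATP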
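Material: parental CHO cells / Compound: single nominal dose of 5.6 µM per compound / Signal: Fluo-8 fluorescence / Replicates: singlicate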
GPR7 antagonist = human neuropeptides B/W receptor 1 antagonism; inhibition, % at 4.4 µM; P48145; actives 1.1% (n = 290,000); GPR7-expressing cells, fluorescence antagonist assay; in the data active = inhibition above about 16%, passing the limit was not always enough;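 note: cells stimulated with the agonist NPW; 0% = agonist with vehicle and 100% = vehicle without agonist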
Target sequence (P48145 whole entry, looked up): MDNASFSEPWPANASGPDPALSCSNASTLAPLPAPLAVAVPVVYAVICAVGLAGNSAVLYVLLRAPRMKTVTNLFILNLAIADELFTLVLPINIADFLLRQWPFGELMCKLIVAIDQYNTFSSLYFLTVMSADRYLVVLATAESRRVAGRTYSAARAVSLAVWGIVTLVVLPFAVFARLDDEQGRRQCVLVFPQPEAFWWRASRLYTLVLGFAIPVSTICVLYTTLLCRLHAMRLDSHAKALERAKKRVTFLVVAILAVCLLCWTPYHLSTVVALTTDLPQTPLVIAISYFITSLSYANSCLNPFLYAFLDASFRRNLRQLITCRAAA
TAAR1 agonist = agonists of human TAAR1. CHO RD-HGA16 TAAR1, Fluo-8 calcium fluorescence; vehicle wells 0%, saturating PEA agonist 100%. activation, % at 3 µM. actives 0.99% (n = 360,000);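 active = activation above the mean activation of all test compounds in the run plus 3 SD, cut at about 38% in these data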
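System: CHO-derived RD-HGA16 cells with stable Gα16 and human TAAR1 / Times: 17-24 h plating, Fluo-8 75 min 37 °C, 30 min RT / Technique: calcium-sensitive Fluo-8 signal, excitation 470-495, emission 515-575 nm / Measure: % activation relative to PEA EC100 response / Benchmarks: DMSO and PEA EC100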
TAAR1 antagonist = antagonists of human TAAR1; CHO RD-HGA16 TAAR1, Fluo-8 calcium fluorescence, antagonist; inhibition, % at 3 µM; actives 1.5% (n = 360,000); AID 624466;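 active = inhibition above a per-plate cutoff, the mean inhibition of test compounds on that plate plus 3 SD, cut at about 49% in these data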;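 note: 0% = DMSO plus EC80 beta-PEA response and 100% = DMSO alone without agonist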
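Material: CHO RD-HGA16 cells bearing hTAAR1; compound dosing: one-point dosing, 3 µM nominal final; schedule: dye loading 75 min at 37 °C, then 30 min room temperature; measured by: calcium fluorescence with Fluo-8; control set: vehicle and agonist controls; replication: n of 1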
OX1R antag-2 = blocks the human orexin 1 receptor; actives 0.43% (n = 330,000); inhibition, % at 5 µM; CHO/OX1R cells, Fluo-8 calcium fluorescence, orexin A; O43613;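 active = inhibition above its plate's threshold, mean inhibition of all tested compounds on the plate plus 3 SD, cut at about 37% in these data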;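 note: 0% = orexin A challenge wells and 100% = SB-334867-A antagonist wells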
* hit, by the source's call; nt = no result shown.

SMILES | OX1R antag-1 | CHO parental Ca | GPR7 antagonist | TAAR1 agonist | TAAR1 antagonist | OX1R antag-2
C=CCc1ccc(OCCOc2ccc(/C=N/n3cnnc3)cc2OCC)c(OC)c1 | 25 | 67* | -7 | 6 | 21 | 1
CC(C)(C)OC(=O)CNC(=O)c1[nH]cnc1C(=O)NC1CCN(C(=O)OC(C)(C)C)CC1 | 3 | -8 | -18 | 14 | 35 | -22
O=C(C=Cc1ccc(O)c(O)c1)NCC(=O)NC(Cc1ccccc1)C(=O)O (centres undefined) | nt | nt | nt | 3 | -3 | nt
O=C(Nc1ccc(N2CCCC(O)C2)cc1)c1snc2c(=O)[nH]cnc12 (centres undefined) | 40* | 0 | -8 | 4 | -6 | -5
COc1ccc(CCC(=O)OCC(=O)Nc2sccc2C(N)=O)cc1OC | 36* | 47* | nt | 16 | 34 | 46*
Cc1ccc(/C=N/NC(=O)c2nnn(-c3nonc3N)c2-c2ccccc2)o1 | 10 | -12 | -1 | 43* | -8 | 9
O=C1/C(=C\c2ccc(O)c(O)c2)SC(=S)N1Cc1ccccc1 | nt | nt | 24 | 38* | -14 | nt
COc1cccc(CN(C)CCCn2cnc3c(SC)ncnc32)c1 | nt | nt | nt | 4 | -15 | nt
CCC(CC)CC1CN2CCc3cc(OC)c(OC)cc3C2CC1(O)CC (centres undefined) | nt | nt | nt | 2 | -17 | nt
C[C@@H]1COc2cc(NCCO)ccc2S(=O)(=O)N1 | nt | nt | nt | 2 | 9 | nt
CCc1cccc(CC)c1NC(=O)NC1CCCCC1 | 15 | 3 | 3 | 0 | -15 | -11
Cc1ccc(NC(=O)CCn2cnc3ccccc3c2=O)cc1Cl | 16 | -7 | 0 | 40* | 23 | -27
Cc1cc(NCc2ccccn2)nc2ccccc12 | 3 | -7 | 0 | 10 | -5 | -33
Cn1c(=O)c2cc(NC(=O)CCc3cccnc3)ccc2n1Cc1ccc(F)cc1 | nt | nt | nt | 1 | 7 | nt
CCOC(=O)c1c(NC(=O)CSc2nnc(-c3c[nH]c4ccccc34)n2CCOC)sc2c1CCCCC2 | 45* | -9 | -17 | -1 | -25 | 13
CN1C(=O)c2ccc(C(=O)Nc3nccs3)cc2C1=O | 73* | -10 | 9 | 1 | 8 | -19
CC[C@H](C)[C@@H](C(=O)NCCCCCCCCCCC(=O)N1CCN(C(=O)OC(C)(C)C)CC1)n1cc(CCCCN=C(NC(=O)OC(C)(C)C)NC(=O)OC(C)(C)C)nn1 | 27 | -14 | nt | nt | nt | -9
COc1ccc(C2SCCN2S(=O)(=O)c2ccc(F)cc2)cc1OC (centres undefined) | 37* | -16 | -16 | 5 | 6 | -9
O=C(NNC(=O)c1ccc([N+](=O)[O-])cc1)c1ccc(Br)cc1 | 15 | -5 | -1 | 1 | -22 | 2
CO[C@H]1CN(C)C(=O)c2ccc(NC(=O)c3ccc4c(c3)OCO4)cc2OC[C@H](C)N(CC2CC2)C[C@@H]1C | nt | nt | nt | 2 | -18 | nt
Cc1onc(-c2ccccc2Cl)c1C(=O)N1CCCc2ccccc21 | 35* | -19 | -5 | 6 | 8 | -16
COC(=O)c1ccc(Oc2nc(Nc3ccc(C)c(C)c3)nc(N(C)C)n2)cc1 | 39* | -35 | 1 | 9 | 20 | -51
COC(=O)c1cc2c(c3c4cc(OC)ccc4n(S(=O)(=O)c4cccc(C)c4)c13)C(=O)N(Cc1ccc(C(F)(F)F)cc1)C2 | nt | nt | nt | -1 | -18 | nt
CC(=NNc1cc(C)c2cc(C)ccc2n1)c1ccccn1 | nt | nt | nt | 24 | 39 | nt
C/C=C(/C)C(=O)O[C@@H]1[C@H](OC(C)=O)c2c(ccc3ccc(=O)oc23)OC1(C)C | 28 | -25 | -12 | 8 | 19 | -25
N#Cc1cc(Oc2cccc3cccnc23)c(-n2nnc3ccccc32)cc1C#N | 18 | 22 | -12 | 3 | 4 | 46*
O=C(Nc1ccc(Cl)cc1)Nc1cccc2nsnc12 | 44* | 13 | -3 | 0 | 21 | 2
COc1ccccc1NS(=O)(=O)c1cccc(NC(=O)Nc2cccc(Cl)c2)c1 | 46 | 30* | 5 | 20 | 79* | 29
